Measurements as given in publication PMC3654042 (Environmental toxicology, 2012).
“Also recorded” adds a separate entry of the source. Read-outs that look alike come from different tables or passages of the source. Blank lines part the entries; values can stand above or below the molecule they belong to.

Key:
[1] = biological target: T1, purified porcine liver PMPMEase (Sus scrofa, UniProt Q29550); experiment: Inhibition of purified porcine liver PMPMEase; assay type: biochemical; conditions: for residual enzyme activity (suppressed to) / inhibition of PMPMEase: fragrance 1 mM, PMPMEase 5 µg, 1 mM RD-PNB, 1 h; for residual enzyme activity (suppressed to): % of uninhibited control
T1 sequence (Q29550 19-566): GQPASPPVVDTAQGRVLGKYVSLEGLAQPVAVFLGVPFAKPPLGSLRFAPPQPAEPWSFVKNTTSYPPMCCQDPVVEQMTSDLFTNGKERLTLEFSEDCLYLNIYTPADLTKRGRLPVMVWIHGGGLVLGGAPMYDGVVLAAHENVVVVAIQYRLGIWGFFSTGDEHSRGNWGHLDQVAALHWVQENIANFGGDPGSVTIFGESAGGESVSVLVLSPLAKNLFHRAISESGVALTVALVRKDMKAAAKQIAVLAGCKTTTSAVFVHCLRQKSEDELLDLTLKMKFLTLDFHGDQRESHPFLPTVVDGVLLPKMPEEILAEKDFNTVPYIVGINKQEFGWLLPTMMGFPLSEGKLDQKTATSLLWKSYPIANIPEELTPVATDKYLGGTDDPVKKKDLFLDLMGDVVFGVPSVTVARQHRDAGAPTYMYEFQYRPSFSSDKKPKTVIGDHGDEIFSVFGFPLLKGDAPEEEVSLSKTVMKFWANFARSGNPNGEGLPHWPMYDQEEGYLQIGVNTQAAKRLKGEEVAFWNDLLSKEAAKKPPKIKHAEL
Procedure, shortened: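 Single-concentration screen: test compound 1 mM in DMSO was incubated with 5 µg purified pig liver PMPMEase and 1 mM RD-PNB substrate for 1 h in 100 mM Tris–HCl, pH 7.4, at 37°C. Stopped with methanol, chilled on ice, and centrifuged at 5000 × g for 5 min. Residual activity was measured by reversed-phase HPLC of the supernatant, as % of uninhibited control, N = 3.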

[2] = system: human lung cancer A549 cells; experiment: Apoptosis assay; assay type: cell-based; conditions: 0–10 µM, serum-free medium
Procedure, shortened: (§1)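 Treatment at 0–10 µM in serum-free medium at 37°C in 5% CO2/95% humidified air, one addition per well. Exposure is 24 h per methods and 48 h per figure legend. A549 were seeded at 2 × 10^5 per well and SH-SY5Y at 3 × 10^5 per well in 24-well plates. Stained in the dark with EB/AO 10 µg/mL for 15 min and viewed at 400× with 480/30 nm excitation. Green nuclei were scored live, condensed or fragmented orange chromatin apoptotic, and normal orange nuclei necrotic.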

[3] = system: human lung cancer A549 cells; experiment: Cell viability; assay type: cell-based; conditions: for cell degeneration: A549 cells, 1–200 µM, 48 h
Procedure, shortened: (§2)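 A549 cells grown in DMEM/F12 with 10% heat-inactivated FBS and penicillin/streptomycin at 37°C, 5% CO2, trypsinized at 80–90% confluence, and seeded in 96-well plates. Treated with test compound (1–200 µM, acetone vehicle, 1% final) in serum-free RPMI 1640/F12, with the same dose re-added at 24 h, for 48 h. Resazurin (0.05%) added for 2 h in the dark at room temperature. Fluorescence read at ex 560/em 590 nm and expressed as % of untreated control, mean ± SEM, N = 4.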

[4] = system: human neuroblastoma SH-SY5Y cells; experiment: Apoptosis assay; assay type: cell-based; conditions: 0–10 µM, serum-free medium
Procedure, shortened: as §1

[5] = system: human neuroblastoma SH-SY5Y cells; experiment: Cell viability; assay type: cell-based; conditions: for cell degeneration: SH-SY5Y cells, 1–200 µM, 48 h
Procedure, shortened: as §2, with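 “SH-SY5Y neuroblastoma” for “A549”, “plated” for “seeded”, “Exposed in serum-free DMEM/F12 to” for “Treated with”, “final), re-dosed identically” for “final) in serum-free RPMI 1640/F12, with the same dose re-added”, “nm” for “nm and expressed”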

[6] = purified porcine liver PMPMEase, RD-PNB substrate

SMILES: CC1=C(C=O)C(C)(C)CCC1 [β-Cyclocitral, β-cyclocitral]
residual enzyme activity (suppressed to) [1]: less than 25%
Ki [1, 6]: 4 µM

SMILES: CC(=O)c1cc2c(cc1C)C(C)(C)C(C)CC2(C)C (stereo not drawn) [Tonalide]
apoptosis (AO/EB staining, words) [2]: apoptosis was observed in a concentration-dependent manner; also recorded: induced apoptosis
cell degeneration [3]: significant degeneration
EC50 ([3]; read-out: EC50 cell degeneration, lung cancer A549 cells, resazurin reduction): 14 µM
apoptosis (AO/EB staining, words) [4]: apoptosis was observed in a concentration-dependent manner; also recorded: induced apoptosis
residual enzyme activity (suppressed to) [1]: less than 25%
Ki [1, 6]: 14 µM
cell degeneration [5]: significant degeneration

SMILES: CC1COCc2cc3c(cc21)C(C)(C)C(C)C3(C)C (stereo not drawn) [Galaxolide]
apoptosis (AO/EB staining, words) [2]: induced apoptosis
cell degeneration [3]: significant degeneration
EC50 ([3]; Homo sapiens, A549, read-out: EC50 cell degeneration): 58 µM
apoptosis (AO/EB staining, words) [4]: induced apoptosis
Ki [1]: 11 µM
residual enzyme activity (suppressed to) [1]: less than 25%
EC50 ([5]; Homo sapiens, SH-SY5Y, read-out: EC50 cell degeneration): 26 µM
cell degeneration [5]: significant degeneration

SMILES: O=C1CCCCCCCCCCCCCCO1 [ω-Pentadecalactone, ω-pentadecalactone]
residual enzyme activity (suppressed to) [1]: less than 25%
Ki [1, 6]: 46 µM

Now from value to molecule:

Ki [1]: 173 µM
IC50 ([1]; IC50, purified porcine liver PMPMEase, value as worded in text): > 1000 µM
inhibition of PMPMEase [1]: 60%
residual enzyme activity (suppressed to) [1]: less than 25%
SMILES: CCCCC=O [Pentanal, pentanal]

residual enzyme activity (suppressed to) [1]: less than 25%
Ki [1, 6]: 12 µM
SMILES: CCCCCCCCC1CCC(=O)O1 (stereo not drawn) [Dodecalactone, γ-dodecalactone]

inhibition of PMPMEase [1]: 30%
residual enzyme activity (suppressed to) [1]: less than 25%
SMILES: CCCCC1CCCCC(=O)O1 (stereo not drawn) [ε-decalactone]
